Measurements published in ChEMBL document CHEMBL4229462, “Design and synthesis of novel anti-hyperalgesic agents based on 6-prenylnaringenin as the T-type calcium channel blockers” (Bioorg Med Chem, 2018).
Activity calls are given as the source filed them.

Tests used:
[1] = molecular target: T1, Voltage-dependent T-type calcium channel subunit alpha-1H (Homo sapiens, UniProt O95180); experiment: Inhibition of human CaV3.2 expressed in HEK293 cells assessed as suppression of T-current amplitude by measuring remaining activity at 3 uM after 10 mins by whole cell patch clamp method relative to control; type: cell-based
T1 sequence (O95180 whole entry): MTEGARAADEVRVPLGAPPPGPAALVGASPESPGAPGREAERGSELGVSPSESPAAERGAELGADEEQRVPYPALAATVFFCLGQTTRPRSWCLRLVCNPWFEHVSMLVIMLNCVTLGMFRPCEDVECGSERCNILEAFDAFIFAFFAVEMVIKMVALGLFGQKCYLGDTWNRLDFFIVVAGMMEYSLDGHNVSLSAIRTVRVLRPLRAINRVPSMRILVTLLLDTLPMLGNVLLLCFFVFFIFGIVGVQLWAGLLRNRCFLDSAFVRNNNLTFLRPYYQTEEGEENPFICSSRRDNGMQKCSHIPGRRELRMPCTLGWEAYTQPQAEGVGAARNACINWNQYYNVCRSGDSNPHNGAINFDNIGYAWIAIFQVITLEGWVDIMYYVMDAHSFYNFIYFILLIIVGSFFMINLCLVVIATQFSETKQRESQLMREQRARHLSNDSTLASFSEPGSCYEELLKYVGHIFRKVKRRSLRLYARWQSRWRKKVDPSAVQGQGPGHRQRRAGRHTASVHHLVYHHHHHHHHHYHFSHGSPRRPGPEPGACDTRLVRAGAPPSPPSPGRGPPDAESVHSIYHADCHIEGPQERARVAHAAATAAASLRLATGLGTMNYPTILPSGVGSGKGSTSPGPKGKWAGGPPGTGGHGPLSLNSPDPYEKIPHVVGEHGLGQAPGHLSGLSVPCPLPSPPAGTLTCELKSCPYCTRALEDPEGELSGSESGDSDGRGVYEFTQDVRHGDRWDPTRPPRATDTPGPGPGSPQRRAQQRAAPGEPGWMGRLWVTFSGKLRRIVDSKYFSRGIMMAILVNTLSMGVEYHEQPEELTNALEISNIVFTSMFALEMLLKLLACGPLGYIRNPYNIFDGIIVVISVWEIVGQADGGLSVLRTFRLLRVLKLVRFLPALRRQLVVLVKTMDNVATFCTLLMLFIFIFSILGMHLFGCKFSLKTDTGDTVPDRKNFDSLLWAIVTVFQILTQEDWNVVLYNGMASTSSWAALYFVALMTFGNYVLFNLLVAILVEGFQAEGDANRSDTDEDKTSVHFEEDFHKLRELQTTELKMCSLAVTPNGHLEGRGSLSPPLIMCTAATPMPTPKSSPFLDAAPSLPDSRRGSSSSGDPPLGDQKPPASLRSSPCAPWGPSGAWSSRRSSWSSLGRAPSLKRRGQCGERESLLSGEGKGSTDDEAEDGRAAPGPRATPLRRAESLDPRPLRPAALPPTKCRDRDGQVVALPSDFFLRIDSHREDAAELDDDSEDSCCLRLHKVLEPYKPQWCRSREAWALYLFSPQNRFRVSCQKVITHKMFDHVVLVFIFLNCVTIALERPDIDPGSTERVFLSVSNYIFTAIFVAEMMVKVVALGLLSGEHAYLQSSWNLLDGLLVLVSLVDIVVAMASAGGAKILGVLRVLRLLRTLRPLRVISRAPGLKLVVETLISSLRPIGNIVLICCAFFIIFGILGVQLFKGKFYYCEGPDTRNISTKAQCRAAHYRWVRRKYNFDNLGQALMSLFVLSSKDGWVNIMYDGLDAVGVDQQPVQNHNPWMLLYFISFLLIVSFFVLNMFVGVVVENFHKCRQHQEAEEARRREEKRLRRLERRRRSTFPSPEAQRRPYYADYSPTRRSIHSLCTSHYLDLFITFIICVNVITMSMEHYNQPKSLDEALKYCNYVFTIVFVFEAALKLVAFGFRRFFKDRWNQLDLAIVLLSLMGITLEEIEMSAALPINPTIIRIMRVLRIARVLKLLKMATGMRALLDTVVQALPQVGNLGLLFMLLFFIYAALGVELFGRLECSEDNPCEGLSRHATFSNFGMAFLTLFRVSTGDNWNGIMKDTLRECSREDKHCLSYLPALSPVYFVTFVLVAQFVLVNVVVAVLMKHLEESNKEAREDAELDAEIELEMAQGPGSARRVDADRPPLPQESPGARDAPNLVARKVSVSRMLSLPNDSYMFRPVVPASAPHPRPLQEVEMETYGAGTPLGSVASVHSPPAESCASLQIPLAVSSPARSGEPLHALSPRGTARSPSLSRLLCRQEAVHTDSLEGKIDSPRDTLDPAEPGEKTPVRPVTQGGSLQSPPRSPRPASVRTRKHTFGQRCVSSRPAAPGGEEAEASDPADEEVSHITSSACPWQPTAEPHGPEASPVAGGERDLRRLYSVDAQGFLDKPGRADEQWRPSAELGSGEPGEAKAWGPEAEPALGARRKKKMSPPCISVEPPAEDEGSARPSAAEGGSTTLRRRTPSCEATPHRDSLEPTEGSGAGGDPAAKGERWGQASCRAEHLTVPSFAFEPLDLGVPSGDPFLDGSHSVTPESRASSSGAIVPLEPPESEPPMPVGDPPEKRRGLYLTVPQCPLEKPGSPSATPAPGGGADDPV
Outline: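 HEK293 cells stably expressing human Cav3.2 were recorded by whole-cell patch clamp, holding at −90 mV with a 30 mV test pulse evoking Ba²⁺ currents. Remaining T-current after 3 μM compound is given as % of control; some entries were measured at 1 μM.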

[2] = molecular target: T1, Voltage-dependent T-type calcium channel subunit alpha-1H; experiment: Inhibition of human CaV3.2 expressed in HEK293 cells assessed as suppression of T-current amplitude after 10 mins by whole cell patch clamp method; type: cell-based
Outline: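 Whole-cell patch clamp was done on HEK293 cells stably expressing human Cav3.2. Membrane was held at −90 mV and Ba²⁺ currents were evoked by a 30 mV test pulse. IC50 was derived from T-current suppression.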

[3] = molecular target: Voltage-dependent T-type calcium channel subunit alpha-1G (Homo sapiens, UniProt O43497); experiment: Inhibition of human CaV3.1 expressed in HEK293 cells assessed as suppression of T-current after 10 mins by whole cell patch clamp method; type: cell-based
Voltage-dependent T-type calcium channel subunit alpha-1G, sequence (O43497 whole entry): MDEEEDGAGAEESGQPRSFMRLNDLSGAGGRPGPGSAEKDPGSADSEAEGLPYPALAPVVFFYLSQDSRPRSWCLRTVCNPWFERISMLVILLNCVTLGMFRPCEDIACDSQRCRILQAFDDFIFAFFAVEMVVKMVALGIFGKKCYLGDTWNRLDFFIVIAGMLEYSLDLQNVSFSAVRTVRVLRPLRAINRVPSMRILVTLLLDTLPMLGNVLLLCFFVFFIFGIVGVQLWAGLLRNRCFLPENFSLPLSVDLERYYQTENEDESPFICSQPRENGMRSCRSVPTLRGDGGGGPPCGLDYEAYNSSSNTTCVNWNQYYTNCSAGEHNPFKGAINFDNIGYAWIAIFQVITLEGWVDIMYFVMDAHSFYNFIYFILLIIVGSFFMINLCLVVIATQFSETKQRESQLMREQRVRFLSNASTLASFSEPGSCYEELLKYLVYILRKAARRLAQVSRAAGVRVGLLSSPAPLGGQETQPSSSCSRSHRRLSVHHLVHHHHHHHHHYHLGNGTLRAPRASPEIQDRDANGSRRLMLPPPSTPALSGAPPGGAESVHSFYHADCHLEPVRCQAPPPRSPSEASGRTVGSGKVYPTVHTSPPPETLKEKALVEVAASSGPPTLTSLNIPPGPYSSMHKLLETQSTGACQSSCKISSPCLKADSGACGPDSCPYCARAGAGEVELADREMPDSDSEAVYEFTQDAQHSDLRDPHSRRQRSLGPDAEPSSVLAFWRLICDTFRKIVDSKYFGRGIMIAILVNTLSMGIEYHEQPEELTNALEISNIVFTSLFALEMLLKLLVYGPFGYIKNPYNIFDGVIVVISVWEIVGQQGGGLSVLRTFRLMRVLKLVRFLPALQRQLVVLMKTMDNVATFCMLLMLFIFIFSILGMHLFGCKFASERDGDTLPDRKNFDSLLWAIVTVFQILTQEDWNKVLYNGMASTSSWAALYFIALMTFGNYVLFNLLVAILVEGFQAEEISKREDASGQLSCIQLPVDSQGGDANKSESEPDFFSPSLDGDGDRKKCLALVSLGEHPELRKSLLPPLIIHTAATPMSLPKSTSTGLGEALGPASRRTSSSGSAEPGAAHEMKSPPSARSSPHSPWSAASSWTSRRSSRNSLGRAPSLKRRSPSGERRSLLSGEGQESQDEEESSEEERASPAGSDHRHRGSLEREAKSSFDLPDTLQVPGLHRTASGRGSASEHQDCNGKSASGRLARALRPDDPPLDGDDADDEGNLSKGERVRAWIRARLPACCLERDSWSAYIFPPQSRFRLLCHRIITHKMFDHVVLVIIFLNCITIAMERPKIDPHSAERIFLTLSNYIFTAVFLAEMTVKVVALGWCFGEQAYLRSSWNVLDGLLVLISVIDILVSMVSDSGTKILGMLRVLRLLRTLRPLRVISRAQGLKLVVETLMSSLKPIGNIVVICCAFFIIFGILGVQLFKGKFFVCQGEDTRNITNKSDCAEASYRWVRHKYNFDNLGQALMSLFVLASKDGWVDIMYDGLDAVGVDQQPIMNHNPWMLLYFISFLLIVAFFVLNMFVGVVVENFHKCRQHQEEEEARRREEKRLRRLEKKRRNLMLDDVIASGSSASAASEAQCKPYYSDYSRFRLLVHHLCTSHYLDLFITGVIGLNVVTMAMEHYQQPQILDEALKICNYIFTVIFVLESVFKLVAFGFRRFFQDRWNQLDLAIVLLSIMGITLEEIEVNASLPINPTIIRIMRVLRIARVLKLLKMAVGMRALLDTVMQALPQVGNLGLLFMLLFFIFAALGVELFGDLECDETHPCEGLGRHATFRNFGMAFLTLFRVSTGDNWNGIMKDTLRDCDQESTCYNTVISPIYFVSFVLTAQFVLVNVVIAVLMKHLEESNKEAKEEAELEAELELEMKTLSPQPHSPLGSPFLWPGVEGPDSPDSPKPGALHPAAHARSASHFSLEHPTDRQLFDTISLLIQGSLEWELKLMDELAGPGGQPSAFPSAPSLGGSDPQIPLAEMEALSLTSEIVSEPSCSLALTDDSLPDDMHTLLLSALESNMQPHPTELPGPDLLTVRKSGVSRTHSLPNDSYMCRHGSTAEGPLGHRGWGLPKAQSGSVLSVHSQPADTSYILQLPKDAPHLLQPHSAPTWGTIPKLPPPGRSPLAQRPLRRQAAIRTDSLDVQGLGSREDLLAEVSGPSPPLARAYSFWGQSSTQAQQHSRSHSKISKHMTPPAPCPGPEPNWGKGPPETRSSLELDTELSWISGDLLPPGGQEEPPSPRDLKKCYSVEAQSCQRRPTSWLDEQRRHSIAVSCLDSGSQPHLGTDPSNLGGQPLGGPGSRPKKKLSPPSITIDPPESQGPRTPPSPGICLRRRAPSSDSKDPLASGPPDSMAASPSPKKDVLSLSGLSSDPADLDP

Mus musculus [4] = experiment: Antihyperalgesic activity in ddY mouse assessed as suppression of partial sciatic nerve ligation-induced mechanical allodynia at 10 mg/kg, ip administered 7 days by Von Frey test; type: functional, organism-based
Outline: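 Male ddY mice (18–25 g) had the right sciatic nerve partially ligated under isoflurane and were tested one week later. Dosing was i.p. as a suspension in 0.5% carboxymethyl cellulose sodium, with vehicle-treated sham and PSNL groups. Ipsilateral hindpaw threshold was measured by von Frey up-down method before ligation and 0–90 min after injection. Data are mean with S.E.M. (5–11 mice), analysed non-parametrically.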

Mus musculus [5] = experiment: Antihyperalgesic activity in ddY mouse assessed as suppression of partial sciatic nerve ligation-induced mechanical allodynia at 20 mg/kg, ip administered 7 days by Von Frey test; type: functional, organism-based
Outline: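 Male ddY mice (18–25 g) had the right sciatic nerve partially ligated under isoflurane and were tested 7 days later. Compound was suspended in 0.5% CMC-Na and given i.p. Ipsilateral hindpaw threshold was measured by von Frey up-down method before ligation and over 0–90 min post-dose. Data are mean ± S.E.M. (5–11 mice) with non-parametric statistics.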

[6] = Inhibition of T-type calcium channel in human Jurkat cells assessed as suppression of thapsigargin-induced intracellular calcium flux after 1 hr by indo-1 dye-based spectrofluorometric method; type: cell-based
[7] = Inhibition of T-type calcium channel (unknown origin); set-up: species or system Homo sapiens

Row | SMILES | Activity [1] | also measured
1 | C=CCc1c(O)cc2c(c1O)C(=O)CC(c1cccc(O)c1)O2 (configuration not stated) | 76.8% | –
2 | C=CCc1ccc2c(c1O)C(=O)CC(c1ccccc1)O2 (configuration not stated) | 90.1% | –
3 | O=C1CC(c2ccc(O)cc2)Oc2cc(O)c(CCC3CCCC3)c(O)c21 (configuration not stated) | 5.42% | IC50 [2]: 500 nM
4 | C=CCc1ccc2c(c1O)C(=O)CC(c1ccc(OCC)cc1)O2 (configuration not stated) | 65.2% | –
5 | C=CCc1c(O)cc2c(c1O)C(=O)CC(c1ccccc1)O2 (configuration not stated) | 70.1% | –
6 | CC(C)=CCc1ccc2c(c1O)C(=O)CC(c1ccc(Cl)cc1)O2 (configuration not stated) | 78.5% | –
7 | CC(C)=CCc1c(O)cc2c(c1O)C(=O)CC(c1ccc(O)c(O)c1)O2 (configuration not stated) | 14.7% | –
8 | C=C(C)[C@H](CC=C(C)C)Cc1c(O)cc(O)c2c1O[C@H](c1ccc(O)cc1O)CC2=O [SOPHORAFLAVANONE G] | – | IC50 [2]: 1000 nM; IC50 [3]: 1000 nM
9 | CCC(=CCc1c(O)cc2c(c1O)C(=O)CC(c1ccccc1O)O2)CC (configuration not stated) | 0.33% | IC50 [2]: 390 nM; Activity (Mus musculus [4]): Active; Activity (Mus musculus [5]): Active
10 | COCC(=O)O[C@]1(CCN(C)CCCc2nc3ccccc3[nH]2)CCc2cc(F)ccc2[C@@H]1C(C)C [MIBEFRADIL] | – | IC50 [6]: 1000 nM
11 | C=CCc1c(O)cc2c(c1O)C(=O)CC(c1ccccc1O)O2 (configuration not stated) | 63% | –
12 | COc1ccc(C2CC(=O)c3c(cc(O)c(CC=C(C)C)c3O)O2)cc1 (configuration not stated) | 47.6% | –
13 | CC(C)=CCc1c(O)cc2c(c1O)C(=O)CC(c1ccccc1)O2 (configuration not stated) | 72.6% | –
14 | C=CCc1ccc2c(c1O)C(=O)CC(c1ccc(C)cc1)O2 (configuration not stated) | 72.7% | –
15 | CC(C)=CCc1c(O)cc2c(c1O)C(=O)CC(c1cc(O)cc(O)c1)O2 (configuration not stated) | 80.9% | –
16 | C=CCc1ccc2c(c1O)C(=O)CC(c1ccc(OC)cc1)O2 (configuration not stated) | 59% | –
17 | CC(C)=CCc1ccc2c(c1O)C(=O)CC(c1ccccc1)O2 (configuration not stated) | 100% | –
18 | C=CCc1ccc2c(c1O)C(=O)CC(c1ccc(Cl)cc1)O2 (configuration not stated) | 35.9% | –
19 | CC(C)=CCc1ccc2c(c1O)C(=O)CC(c1ccccc1O)O2 (configuration not stated) | 3.77% | IC50 [2]: 1250 nM
20 | CC(C)=CCc1c(O)cc2c(c1O)C(=O)CC(c1c(O)cccc1O)O2 (configuration not stated) | 10.3% | –
21 | O=C1CC(c2ccc(O)cc2)Oc2cc(O)c(CC=C3CCCC3)c(O)c21 (configuration not stated) | 1.44% | IC50 [2]: 460 nM

Row | SMILES | Activity [1] | also measured
22 | CC(C)=CCc1c(O)cc2c(c1O)C(=O)CC(c1ccc(Cl)cc1)O2 (configuration not stated) | 59.7% | –
23 | CCCC(=CCc1c(O)cc2c(c1O)C(=O)CC(c1ccc(O)cc1)O2)CCC (configuration not stated) | 36.8% | –
24 | CC(C)CCc1c(O)cc2c(c1O)C(=O)CC(c1ccc(O)cc1)O2 (configuration not stated) | 1.69% | IC50 [2]: 480 nM
25 | CC(C)=CCc1c(O)cc(O)c2c1O[C@H](c1ccc(O)cc1)CC2=O | – | IC50 [2]: 1000 nM; IC50 [3]: 1000 nM
26 | CCC(=CCc1ccc2c(c1O)C(=O)CC(c1ccccc1O)O2)CC (configuration not stated) | 16.1% | –
27 | CCC(=CCc1c(O)cc2c(c1O)C(=O)CC(c1ccc(O)cc1)O2)CC (configuration not stated) | 22.2% | IC50 [2]: 260 nM
28 | CC(C)=CCc1c(O)cc2c(c1O)C(=O)CC(c1ccc(O)cc1)O2 (racemic) | 12.8% | IC50 [2]: 1000 nM; Activity (Mus musculus [4]): inactive; IC50 [3]: 1000 nM
29 | CC(C)=CCc1ccc2c(c1O)C(=O)CC(c1ccc(C)cc1)O2 (configuration not stated) | 103% | –
30 | COc1ccc(C2CC(=O)c3c(ccc(CC=C(C)C)c3O)O2)cc1 (configuration not stated) | 81.9% | –
31 | CC(C)=CCc1c(O)cc2c(c1O)C(=O)CC(c1ccccc1O)O2 (configuration not stated) | 2.04% | IC50 [2]: 640 nM
32 | C=CCc1c(O)cc2c(c1O)C(=O)CC(c1ccc(O)c(O)c1)O2 (configuration not stated) | 86.7% | –
33 | CC(C)=CCc1c(O)cc2c(c1O)C(=O)CC(c1cccc(O)c1)O2 (configuration not stated) | 2.09% | IC50 [2]: 1020 nM
34 | CC(C)=CCc1c(O)cc2c(c1O)C(=O)CC(c1cccc(O)c1O)O2 (configuration not stated) | 67.1% | –
35 | CCOc1ccc(C2CC(=O)c3c(ccc(CC=C(CC)CC)c3O)O2)cc1 (configuration not stated) | 57.8% | –
36 | CCC(CC)CCc1c(O)cc2c(c1O)C(=O)CC(c1ccc(O)cc1)O2 (configuration not stated) | 10.1% | –
37 | CCC1(C)CC(=O)NC1=O (configuration not stated) [ETHOSUXIMIDE] | – | IC50 [7]: 600000 nM
38 | C=CCc1c(O)cc2c(c1O)C(=O)CC(c1cc(O)cc(O)c1)O2 (configuration not stated) | 74.8% | –
39 | C=CCc1c(O)cc2c(c1O)C(=O)CC(c1ccc(Cl)cc1)O2 (configuration not stated) | 51.9% | –
40 | C=CCc1c(O)cc2c(c1O)C(=O)CC(c1ccc(OC)cc1)O2 (configuration not stated) | 50.8% | –
41 | C=CCc1c(O)cc2c(c1O)C(=O)CC(c1cccc(O)c1O)O2 (configuration not stated) | 83.8% | –
42 | C=CCc1ccc2c(c1O)C(=O)CC(c1ccccc1O)O2 (configuration not stated) | 32% | –
